Reference: ChEMBL document CHEMBL4725282, “Discovery of a Conformationally Constrained Oxazolidinone with Improved Safety and Efficacy Profiles for the Treatment of Multidrug-Resistant Tuberculosis” (J Med Chem, 2020)
In brackets after ≈: the same amount, converted by molar mass.

How the values were obtained:
[1] = Inhibition of human CaV alpha1c/alpha2/delta/beta2a expressed in HEK293 cells measured after 60 mins by fluo-4 AM dye based fluorescence assay; format: cell-based; conditions: HEK293, 1 h
Procedure, shortened: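 HEK-293 cells stably expressing human Cav1.2 (α1c, α2/δ, β2a) plus Kir2.3, seeded 1.2×10^4/well overnight in 1% FBS medium. Loaded with fluo-4 AM (4 μM), probenecid (5 mM) and brilliant black (1 mM) in 2× dye solution, 60 min at 37 °C. Ten concentrations from 1.52 to 30000 nM, duplicate, read on FLIPR (ex 470-495, em 515-575 nm). Inhibition normalised to KCl EC80 and solvent control; IC50 fitted.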

[2] = Genotoxicity in CHO-WBL cells assessed as chromosome aberration at 90 to 397.1 ug/ml measured after 20 hrs in presence of S9 fraction by Giemsa staining based; format: toxicity, subcellular, Cricetulus griseus; conditions: chinese hamster, s9, 20 h, dose 90-397.1 µg/ml
Procedure, shortened: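 CHO-WBL cells in McCoy's 5A with 10% FBS, seeded 20-24 h before treatment. Compound in DMSO, with or without serum-free S-9 mix. Treatment either 3 h, then HBSS wash and 17 h further culture, or 20 h; harvest at 20 h from treatment start. Colcemid 0.1 μg/mL for the final 2 h, hypotonic KCl, methanol:acetic acid fixation, Giemsa stain. 300 metaphases per concentration (150 per duplicate flask) scored.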

[3] = molecular target: T1, Amine oxidase [flavin-containing] A (Homo sapiens, UniProt P21397); assay: Inhibition of recombinant human MAOA expressed in baculovirus infected insect cells using kynuramine as substrate measured after 20 mins by LC-MS/MS analysis
T1 sequence (P21397 whole entry): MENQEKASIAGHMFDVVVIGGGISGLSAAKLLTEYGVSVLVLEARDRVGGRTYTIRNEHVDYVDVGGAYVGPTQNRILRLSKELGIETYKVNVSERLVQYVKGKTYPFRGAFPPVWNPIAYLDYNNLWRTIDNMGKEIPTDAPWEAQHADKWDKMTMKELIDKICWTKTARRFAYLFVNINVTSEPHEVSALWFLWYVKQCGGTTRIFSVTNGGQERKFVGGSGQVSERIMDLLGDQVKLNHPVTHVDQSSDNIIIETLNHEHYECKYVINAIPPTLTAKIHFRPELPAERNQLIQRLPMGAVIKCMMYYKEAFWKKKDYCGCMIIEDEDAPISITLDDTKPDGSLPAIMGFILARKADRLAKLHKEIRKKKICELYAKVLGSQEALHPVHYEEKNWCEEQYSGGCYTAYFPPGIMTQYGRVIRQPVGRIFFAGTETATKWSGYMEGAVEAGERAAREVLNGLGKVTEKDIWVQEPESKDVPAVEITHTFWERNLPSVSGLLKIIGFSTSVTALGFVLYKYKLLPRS
Procedure, shortened: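 Recombinant human MAO-A or MAO-B (50 μg/mL) in 100 mM potassium phosphate pH 7.4 with 5 mM MgCl2. Kynuramine substrate at 50 μM (MAO-A) or 25 μM (MAO-B). […] 4-Hydroxyquinoline formation measured by LC-MS/MS versus vehicle; IC50 derived.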

[4] = Cmax in Balb/c mouse at 2.5 mg/kg, iv by LC-MS/MS analysis; format: ADME, organism-based; set-up: route intravenous, dose 2.5 mg/kg; conditions: in vivo
Procedure, shortened: (§1)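 Female BALB/c mice (20–25 g), five per route. Oral dose 25 mg/kg in 0.5% carboxymethyl cellulose; i.v. dose 2.5 mg/kg in 10% DMSO/physiological saline. Blood sampled 5 min–72 h after p.o. and 2 min–48 h after i.v. Analyte quantified by LC/MS/MS (ESI positive, C18, isocratic methanol/water). Parameters from non-compartmental analysis.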

[5] = system: Mycobacterium tuberculosis; assay: Antitubercular activity against Mycobacterium tuberculosis H37Rv incubated for 7 days by microplate alamar blue assay; format: functional; conditions: 168 h, time 7 day
Procedure, shortened: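 MIC determined by microplate alamar blue assay (MABA) following a published protocol.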

[6] = system: HepG2; assay: Cytotoxicity against human HepG2 cells assessed as reduction in cell viability measured after 48 hrs by MTT assay; format: cell-based; conditions: HepG2, 48 h
Procedure, shortened: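 Cytotoxicity on Vero or HepG2 cells by MTT assay, run as previously reported.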

[7] = Inhibition of mitochondrial protein synthesis in rat H9c2 cells measured after 5 days by ELISA; format: cell-based; conditions: H9c2, 120 h
Procedure, shortened: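 H9C2 cells in DMEM with 10% FBS, seeded 1500/well. After 18 h, compound added at final 0.03–200 μM (3-fold series), then 5 days at 37 °C, 5% CO2; 0.5% DMSO negative control. MPS inhibition read by MitoBiogenesis In-Cell ELISA; IC50 calculated.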

[8] = AUC (0 to infinity) in Balb/c mouse at 25 mg/kg, po by LC-MS/MS analysis; format: ADME, organism-based; set-up: route oral, time infinity, dose 25 mg/kg; conditions: in vivo; procedure, shortened: as §1
[9] = Toxicity in CD-1 mouse assessed as increase in bone marrow micronucleus formation up to 2000 mg/kg, po administered daily via gavage for 2 days measured measured 18 to 24 hrs post last dose by microscopic analysis; format: organism-based; conditions: in vivo, 48 h, time 2 day
Procedure, shortened: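 Male CD-1 (ICR) mice, 28.3-33.3 g, 3 per group. Oral gavage on 2 consecutive days, 24 h apart, at 100-2000 mg/kg; 500, 1000 and 2000 mg/kg analysed. Bone marrow harvested 18-24 h after last dose and scored microscopically for micronucleus frequency and PCE/total erythrocytes.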

[10] = AUC (0 to t) in Balb/c mouse at 25 mg/kg, po by LC-MS/MS analysis; format: ADME, organism-based; set-up: dose 25 mg/kg; conditions: in vivo; procedure, shortened: as §1
[11] = Half life in CD-1 mouse hepatocytes at 2 uM by LC-MS/MS analysis; format: ADME, cell-based, Hepatocyte
Procedure, shortened: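 Hepatocytes (male CD-1 mouse, male SD rat, male beagle dog, male cynomolgus monkey, pooled human), final 1 μM compound and 1 million cells/mL, made by mixing 2 μM compound with 2 million cells/mL. Incubated at 37 °C in a CO2 incubator; sampled at 0, 15, 30, 60, 90 and 120 min. Quenched with methanol/ACN containing 0.1% formic acid. Parent remaining measured by LC-MS/MS.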

[12] = Toxicity in male Sprague-Dawley rat assessed as change in white blood cell count at 450 mg/kg/day, po administered for 4 weeks followed by 2 week recovery period (Rvb =6.12 +/- 1.10 10^9/L); format: organism-based; conditions: in vivo, 672 h
Procedure, shortened: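 SD rats aged 6-7 weeks, 24 per group (12 female, 12 male): vehicle, 50, 150 or 450 mg/kg/day given orally once daily for 4 weeks, then 2-week recovery. 8 per sex per group dissected after the last dose and 4 per sex after 14-day recovery. Hematology included WBC count, reported as mean ± SD (n = 12), compared with vehicle.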

[13] = Toxicity in male Sprague-Dawley rat assessed as change in neutrophil level at 150 mg/kg/day, po administered for 4 weeks followed by 2 week recovery period (Rvb =15.9 +/- 3.4 %); format: organism-based; conditions: in vivo, 672 h
[14] = Toxicity in male Sprague-Dawley rat assessed as histopathological changes at 50 to 450 mg/kg/day, po administered for 4 weeks measured post last dose; format: organism-based; conditions: in vivo, 672 h, dose 50-450 mg/kg/day

CC(=O)NC[C@@H]1OC(=O)N2c3cc(F)c(N4CC[S+]([O-])CC4)cc3OC[C@@H]12
IC50 [1]: > 30 µM
Activity [2]: Non-Toxic
IC50 [3]: > 100 µM
Cmax [4]: 115 ng/mL
MIC ([5]; Mycobacterium tuberculosis, H37Rv, read-out: MIC): 0.44 µg/mL (≈ 1.11 µM)
IC50 [6]: > 64 µg/mL
IC50 [7]: 60.6 µM
AUC(0-inf) [8]: 9020 ng·h/mL
Activity [9]: Non-Toxic
AUC(0-t) [10]: 8750 ng·h/mL

CC(=O)NC[C@@H]1OC(=O)N2c3cc(F)c(N4CCSCC4)cc3OC[C@@H]12
half-life at 2 µM [11]: 76.2 min
IC50 [1]: > 30 µM
Activity [12]: 5.06 10^9/L
IC50 [3]: 44.8 µM
Cmax [4]: 4200 ng/mL
MIC [5]: 0.03 µg/mL (≈ 0.0787 µM)
Activity [13]: 17%
IC50 [6]: > 64 µg/mL
IC50 [7]: > 100 µM
AUC(0-inf) [8]: 7620 ng·h/mL
Activity [9]: Non-Toxic
Activity [14]: Non-Toxic
AUC(0-t) [10]: 6480 ng·h/mL
